According to ChEMBL document CHEMBL1126796, “2-(Alkylamino)nicotinic acid and analogs. Potent angiotensin II antagonists” (J Med Chem, 1993):
Blank lines part the entries; values can stand above or below the compound they belong to. Calls of active or inactive are those of the source. No cut-off for these calls is given here.

Experiments:
Rattus norvegicus [1] = experiment: % decrease in blood pressure after 4 hours at a dose of 1 mg/kg in male rats by using Renal artery hypertensive model; assay type: functional
Outline: (§1)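 Male Sprague-Dawley rats (300-350 g) were made hypertensive by renal artery ligation and used on day 6 or 7 after ligation. Arterial pressure was measured from an indwelling femoral artery catheter, with blood pressure and heart rate recorded on line. Read-out is % decrease in blood pressure at 4 h, ±SEM, with number of rats.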

[2] = Bioavailability after oral dose of 3 mg/kg; assay type: ADME, organism-based; conditions: eutheria, in vivo
Outline: (§2)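 Male Sprague-Dawley-derived rats were dosed with compound in normal saline (1 mL/kg), by gavage or as a slow IV bolus into the jugular vein. Heparinized tail-vein blood was taken at 0.25-24 h, extracted liquid-liquid and assayed by reverse-phase HPLC. Cmax is the observed peak concentration and AUC is mean (SEM). F compares oral with IV AUC, corrected for dose and assuming dose proportionality.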

[3] = Half-life period after oral dose of 3 mg/kg; assay type: ADME, organism-based; parameters: dose 3 mg/kg, route oral; conditions: in vivo; outline: as §2
Rattus norvegicus [4] = experiment: % decrease in blood pressure after 24 hours at a dose of 0.1 mg/kg in male rats by using Furosemide-treated spontaneous hypertensive model; assay type: functional
Outline: (§3)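 Male SHR, 20-24 weeks old, pretreated with furosemide 10 mg/kg sc at 22 and 4 h before the experiment; compound dosed orally. Arterial pressure was recorded from an indwelling femoral artery catheter with on-line blood pressure and heart rate analysis. Read-out is % fall in blood pressure at 4 h and at 24 h, ±SEM, with number of rats.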

[5] = Volume of distribution of central compartment (= dose+ plasma concentration at time zero) after intravenous dose of 0.3 mg/kg; assay type: ADME, organism-based; parameters: dose 0.3 mg/kg, route intravenous; conditions: read-out: VI
Outline: (§4)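 Jugular-vein slow iv bolus (normal saline, 1 mL/kg) in male Sprague-Dawley-derived rats. Plasma was sampled via the tail vein at 0.1–24 h and measured by reverse-phase HPLC after liquid-liquid extraction. Central volume was taken as dose divided by plasma concentration at time zero. Terminal-phase volume was derived from clearance and the plasma elimination rate constant.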

[6] = Volume of distribution of central compartment (= dose+ plasma concentration at time zero) after intravenous dose of 3 mg/kg; assay type: ADME, organism-based; parameters: dose 3 mg/kg, route intravenous; conditions: read-out: VI; outline: as §4
[7] = Half-life period of compound after intravenous dose of 0.3 mg/kg; assay type: ADME, organism-based; parameters: dose 0.3 mg/kg, route intravenous; conditions: in vivo
Outline: (§5)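 Male Sprague-Dawley-derived rats. Compound was given in normal saline at 1 mL/kg, either as a slow iv bolus into the jugular vein or orally by gavage. Plasma underwent liquid-liquid extraction and reverse-phase HPLC. Terminal elimination half-life and time of observed peak concentration were taken from the profiles.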

[8] = Bioavailability after oral dose of 0.1 mg//kg; assay type: ADME, organism-based; conditions: eutheria, in vivo; outline: as §2
[9] = Volume of distribution of central compartment (= dose+ plasma concentration at time zero) after intravenous dose of 1 mg/kg; assay type: ADME, organism-based; parameters: dose 1 mg/kg, route intravenous; conditions: read-out: VI; outline: as §4
[10] = Half-life period of compound after intravenous dose of 1 mg/kg; assay type: ADME, organism-based; parameters: dose 1 mg/kg, route intravenous; conditions: in vivo; outline: as §5
[11] = Volume of distribution of the terminal phase (= CLp+ plasma elimination rate constant) after intravenous dose of 0.3 mg/kg; assay type: ADME, organism-based; parameters: dose 0.3 mg/kg, route intravenous; conditions: read-out: Vbeta; outline: as §4
[12] = Plasma clearance after intravenous dose of 1 mg/kg; assay type: ADME, organism-based; parameters: dose 1 mg/kg, route intravenous; conditions: read-out: Clp
Outline: (§6)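 Male Sprague-Dawley-derived rats received a slow iv bolus into the jugular vein of the compound in normal saline (1 mL/kg). Tail-vein heparinized blood was drawn from 0.1 to 24 h and assayed by reverse-phase HPLC after liquid-liquid extraction. Total plasma clearance was calculated as dose divided by AUC and reported as mean (SEM).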

[13] = Cmax value after oral dose of 3 mg/kg; assay type: ADME, organism-based; parameters: dose 3 mg/kg, route oral; conditions: in vivo; outline: as §2
[14] = Plasma clearance after intravenous dose of 0.3 mg/kg; assay type: ADME, organism-based; parameters: dose 0.3 mg/kg, route intravenous; conditions: read-out: Clp; outline: as §6
[15] = Tmax value after oral dose of 3 mg/kg; assay type: ADME, organism-based; parameters: dose 3 mg/kg, route oral; conditions: in vivo; outline: as §5
[16] = biological target: T1, Type-1 angiotensin II receptor A (Rattus norvegicus, UniProt P25095); experiment: Binding affinity against angiotensin II receptor from rat liver
T1 sequence (P25095 whole entry): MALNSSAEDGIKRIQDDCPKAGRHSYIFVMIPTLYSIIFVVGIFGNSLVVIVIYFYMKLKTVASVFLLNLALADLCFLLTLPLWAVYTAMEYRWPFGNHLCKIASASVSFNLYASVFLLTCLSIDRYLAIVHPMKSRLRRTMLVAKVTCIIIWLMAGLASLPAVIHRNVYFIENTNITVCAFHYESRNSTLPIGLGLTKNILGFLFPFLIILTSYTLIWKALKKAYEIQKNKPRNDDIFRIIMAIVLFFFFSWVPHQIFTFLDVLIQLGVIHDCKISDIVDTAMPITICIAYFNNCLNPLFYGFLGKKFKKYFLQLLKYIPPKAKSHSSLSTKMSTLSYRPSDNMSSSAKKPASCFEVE
Outline: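 Rat liver membranes were incubated with [125I]-saralasin to measure angiotensin II type 1 receptor binding. Nonspecific binding was defined with 1 µM angiotensin.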

[17] = Plasma clearance after intravenous dose of 3 mg/kg; assay type: ADME, organism-based; parameters: dose 3 mg/kg, route intravenous; conditions: read-out: Clp; outline: as §6
[18] = Cmax value after oral dose of 0.1 mg//kg; assay type: ADME, organism-based; parameters: dose 0.1 mg//kg, route oral; conditions: in vivo; outline: as §2
[19] = Cmax value after oral dose of 0.3 mg/kg; assay type: ADME, organism-based; parameters: dose 0.3 mg/kg, route oral; conditions: in vivo; outline: as §2
Rattus norvegicus [20] = experiment: % decrease in blood pressure after 4 hours at a dose of 1 mg/kg in male rats by using Furosemide-treated spontaneous hypertensive model; assay type: functional; outline: as §3
Rattus norvegicus [21] = experiment: % decrease in blood pressure after 4 hours in male rats at a dose of 0.03 mg/kg by using Renal artery hypertensive model; assay type: functional; outline: as §1
Rattus norvegicus [22] = experiment: % decrease in blood pressure after 24 hours at a dose of 1 mg/kg in male rats by using Furosemide-treated spontaneous hypertensive model; assay type: functional; outline: as §3
[23] = Area under curve after oral dose of 0.1 mg//kg; assay type: ADME; outline: as §2
[24] = Tmax value after oral dose of 1 mg/kg; assay type: ADME, organism-based; parameters: dose 1 mg/kg, route oral; conditions: in vivo; outline: as §5
[25] = Bioavailability after oral dose of 1 mg/kg; assay type: ADME, organism-based; conditions: eutheria, in vivo; outline: as §2
[26] = Half-life period after oral dose of 0.1 mg//kg; assay type: ADME, organism-based; conditions: in vivo; outline: as §2
[27] = Bioavailability after oral dose of 0.3 mg/kg; assay type: ADME, organism-based; conditions: eutheria, in vivo; outline: as §2
[28] = Cmax value after oral dose of 1 mg/kg; assay type: ADME, organism-based; parameters: dose 1 mg/kg, route oral; conditions: in vivo; outline: as §2
[29] = Volume of distribution of the terminal phase (= CLp+ plasma elimination rate constant) after intravenous dose of 1 mg/kg; assay type: ADME, organism-based; parameters: dose 1 mg/kg, route intravenous; conditions: read-out: Vbeta; outline: as §4
[30] = Half-life period after oral dose of 0.3 mg/kg; assay type: ADME, organism-based; parameters: dose 0.3 mg/kg, route oral; conditions: in vivo; outline: as §2
Rattus norvegicus [31] = experiment: % decrease in blood pressure after 4 hours in male rats at a dose of 0.01 mg/kg by using Renal artery hypertensive model; assay type: functional; outline: as §1
[32] = Volume of distribution of the terminal phase (= CLp+ plasma elimination rate constant) after intravenous dose of 3 mg/kg; assay type: ADME, organism-based; parameters: dose 3 mg/kg, route intravenous; conditions: read-out: Vbeta; outline: as §4
[33] = Area under curve after oral dose of 0.3 mg/kg; assay type: ADME, organism-based; parameters: dose 0.3 mg/kg, route oral; conditions: in vivo; outline: as §2
[34] = Area under curve after oral dose of 3 mg/kg; assay type: ADME, organism-based; parameters: dose 3 mg/kg, route oral; conditions: in vivo; outline: as §2
[35] = Half-life period after oral dose of 1 mg/kg; assay type: ADME, organism-based; parameters: dose 1 mg/kg, route oral; conditions: in vivo; outline: as §2
Rattus norvegicus [36] = experiment: % decrease in blood pressure after 4 hours at a dose of 0.1 mg/kg in male rats by using Furosemide-treated spontaneous hypertensive model; assay type: functional; outline: as §3
[37] = Half-life period of compound after intravenous dose of 3 mg/kg; assay type: ADME, organism-based; parameters: dose 3 mg/kg, route intravenous; conditions: in vivo; outline: as §5
Rattus norvegicus [38] = experiment: % decrease in blood pressure after 4 hours in male rats at a dose of 0.3 mg/kg by using Renal artery hypertensive model; assay type: functional; outline: as §1
[39] = Tmax value after oral dose of 0.3 mg/kg; assay type: ADME, organism-based; parameters: dose 0.3 mg/kg, route oral; conditions: in vivo; outline: as §5
[40] = Tmax value after oral dose of 0.1 mg//kg; assay type: ADME, organism-based; conditions: in vivo; outline: as §5
[41] = Area under curve after oral dose of 1 mg/kg; assay type: ADME, organism-based; parameters: dose 1 mg/kg, route oral; conditions: in vivo; outline: as §2
Rattus norvegicus [42] = experiment: % decrease in blood pressure after 4 hours in male rats at a dose of 3 mg/kg administered iv by using Renal artery hypertensive model; IA means inactive; assay type: functional, organism-based; parameters: dose 3 mg/kg; outline: as §1
Rattus norvegicus [43] = experiment: % decrease in blood pressure after 4 hours at a dose of 3 mg/kg administered iv in male rats by using Renal artery hypertensive model; IA means inactive; assay type: functional, organism-based; parameters: dose 3 mg/kg; outline: as §1
Rattus norvegicus [44] = experiment: % decrease in blood pressure after 4 hours at a dose of 0.3 mg/kg in male rats by using Renal artery hypertensive model; assay type: functional; outline: as §1
Rattus norvegicus [45] = experiment: % decrease in blood pressure after 4 hours at a dose of 1 mg/kg in male rats by using Furosemide-treated spontaneous hypertensive model; IA means inactive; assay type: functional, organism-based; parameters: dose 1 mg/kg; outline: as §3

bioavailability [2]: 36.3%
half-life [3]: 5.7 h
Vd [5]: 0.04 L/kg
Vd [6]: 0.04 L/kg
half-life [7]: 9.5 h
bioavailability [8]: 97.9%
Vd [9]: 0.04 L/kg
half-life [10]: 7.1 h
Vd [11]: 0.17 L/kg
clearance [12]: 0.07 mL/min
Cmax [13]: 9.6 µg/mL
clearance [14]: 0.07 mL/min
Tmax [15]: 0.9 h
Ki [16]: 0.00061 µM
clearance [17]: 0.07 mL/min
Cmax [18]: 0.49 µg/mL
Cmax [19]: 1.35 µg/mL
AUC [23]: 8.21 µg/h/mL
Tmax [24]: 0.9 h
bioavailability [25]: 34.9%
half-life [26]: ≤ 12 h
bioavailability [27]: 97.2%
Cmax [28]: 2.77 µg/mL
Vd [29]: 0.13 L/kg
half-life [30]: > 12 h
Vd [32]: 0.12 L/kg
AUC [33]: 24.44 µg/h/mL
AUC [34]: 90.15 µg/h/mL
half-life [35]: 6.9 h
half-life [37]: 6.6 h
Tmax [39]: 1.4 h
Tmax [40]: 1.3 h
AUC [41]: 28.87 µg/h/mL
Structure (SMILES): CCCN(Cc1ccc(-c2ccccc2-c2nnn[nH]2)cc1)c1ncccc1C(=O)O
Decrease in blood pressure (Rattus norvegicus [1]): 40%
Decrease in blood pressure (Rattus norvegicus [4]): 36%
Decrease in blood pressure (Rattus norvegicus [20]): 32%
Decrease in blood pressure (Rattus norvegicus [21]): 10%
Decrease in blood pressure (Rattus norvegicus [22]): 46%
Decrease in blood pressure (Rattus norvegicus [31]): 22%
Decrease in blood pressure (Rattus norvegicus [36]): 23%
Decrease in blood pressure (Rattus norvegicus [38]): 36%

Ki [16]: 0.0681 µM
Structure (SMILES): CCc1ncc(C(=O)O)c(NCc2ccc(-c3ccccc3-c3nn[nH]n3)cc2)n1.Cl
Decrease in blood pressure (Rattus norvegicus [42]): inactive
Decrease in blood pressure (Rattus norvegicus [43]): inactive

Structure (SMILES): CCCN(Cc1ccc(-c2ccccc2-c2nn[nH]n2)cc1)c1nc(F)ccc1C(=O)O
Decrease in blood pressure (Rattus norvegicus [20]): 15%
Decrease in blood pressure (Rattus norvegicus [22]): 36%

Structure (SMILES): CCCN(Cc1ccc(-c2ccccc2-c2nn[nH]n2)cc1)c1ncccc1C=O
Decrease in blood pressure (Rattus norvegicus [44]): 15%

Structure (SMILES): CCCN(Cc1ccc(-c2ccccc2-c2nn[nH]n2)cc1)c1ncccc1C(=O)OC
Decrease in blood pressure (Rattus norvegicus [45]): inactive
